{"source": "paper PMC3010304", "about": "(Bioorganic & medicinal chemistry letters, 2010)", "key": {"[1]": {"system": "A549 (human lung carcinoma)", "assay": "MTT cytotoxicity assay, A549", "type": "cell-based", "conditions": "48 h"}, "[2]": {"system": "MCF-7 (human breast cancer)", "assay": "MTT cytotoxicity assay, MCF-7", "type": "cell-based", "conditions": "48 h"}, "HIV-1IIIB": {"system": "HIV-1IIIB", "conditions": "HIV-1IIIB infected C8166 cell lines; cited from earlier work"}, "HIV-1NL4-3": {"system": "HIV-1NL4-3", "assay": "HIV-1NL4-3 replication inhibition assay in MT-4 lymphocytes", "type": "cell-based", "conditions": "HIV-1NL4-3 infected MT-4 cells", "method_in_brief": "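MT-4 cells infected with HIV-1 NL4-3 variants at a multiplicity of infection of 0.01, in a microtiter-plate replication screen.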"}, "[3]": {"target": "T1, rabbit muscle glycogen phosphorylase a (RMGPa) (Oryctolagus cuniculus, UniProt P00489)", "T1 sequence (P00489 1-843)": "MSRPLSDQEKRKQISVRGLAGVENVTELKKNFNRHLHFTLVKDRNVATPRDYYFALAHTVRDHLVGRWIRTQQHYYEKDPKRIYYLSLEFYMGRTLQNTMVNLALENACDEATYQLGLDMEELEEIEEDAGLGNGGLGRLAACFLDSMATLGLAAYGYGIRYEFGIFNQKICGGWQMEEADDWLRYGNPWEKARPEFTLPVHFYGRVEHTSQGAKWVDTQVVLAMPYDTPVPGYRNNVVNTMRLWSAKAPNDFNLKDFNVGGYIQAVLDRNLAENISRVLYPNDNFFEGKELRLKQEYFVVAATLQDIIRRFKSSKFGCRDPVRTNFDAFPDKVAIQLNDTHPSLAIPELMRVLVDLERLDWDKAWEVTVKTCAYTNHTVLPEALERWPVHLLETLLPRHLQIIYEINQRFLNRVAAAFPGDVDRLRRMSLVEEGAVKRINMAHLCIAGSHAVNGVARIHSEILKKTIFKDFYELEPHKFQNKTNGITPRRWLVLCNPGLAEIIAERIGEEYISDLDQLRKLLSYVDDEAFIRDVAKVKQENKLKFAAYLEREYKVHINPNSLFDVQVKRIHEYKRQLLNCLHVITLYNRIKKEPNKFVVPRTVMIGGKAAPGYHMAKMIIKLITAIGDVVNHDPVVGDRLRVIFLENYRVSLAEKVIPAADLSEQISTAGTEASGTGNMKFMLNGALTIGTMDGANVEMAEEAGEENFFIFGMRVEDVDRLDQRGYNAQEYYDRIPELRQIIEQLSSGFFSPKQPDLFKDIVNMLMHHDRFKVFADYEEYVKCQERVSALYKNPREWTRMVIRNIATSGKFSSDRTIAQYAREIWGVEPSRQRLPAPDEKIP", "assay": "Inhibition of rabbit muscle glycogen phosphorylase a", "type": "biochemical", "conditions": "for GP inhibitory potency relative to betulin (3): fold more potent than 3"}, "[4]": {"system": "PC3 (human prostate cancer)", "assay": "MTT cytotoxicity assay, PC3", "type": "cell-based", "conditions": "48 h, means of three experiments, NA = no activity"}}}
{"smiles": "C=C(C)[C@@H]1CC[C@]2(C(=O)O)CC[C@]3(C)[C@H](CC[C@@H]4[C@@]5(C)[C@H](C(=O)O)[C@H](O)C(C)(C)[C@@H]5CC[C@]43C)[C@@H]12", "note": "[Compound 1, Epiceanothic acid]", "values": [{"measurement": "decrease of cytotoxic activity against A549 compared with 12", "setting": "[1]", "value": "more than 20 fold"}, {"measurement": "decrease of cytotoxic activity against MCF-7 compared with 12", "setting": "[2]", "value": "more than 20 fold"}, {"measurement": "EC50, anti-HIV-1 replication activity", "setting": "HIV-1IIIB", "value": "< 0.064", "unit": "µg/mL"}]}
{"smiles": "C=C(C)[C@@H]1CC[C@]2(C(=O)O)CC[C@]3(C)[C@H](CC[C@@H]4[C@@]5(C)[C@@H](C(=O)O)[C@H](O)C(C)(C)[C@@H]5CC[C@]43C)[C@@H]12", "note": "[Compound 2a, ceanothic acid]", "values": [{"measurement": "anti-HIV-1 activity (result in words)", "setting": "HIV-1NL4-3", "value": "no anti-HIV-1 activity"}]}
{"smiles": "C=C(C)[C@@H]1CC[C@]2(CO)CC[C@]3(C)[C@H](CC[C@@H]4[C@@]5(C)CC[C@H](O)C(C)(C)[C@@H]5CC[C@]43C)[C@@H]12", "note": "[Compound 3, betulin]", "values": [{"measurement": "anti-HIV-1 activity (result in words)", "setting": "HIV-1NL4-3", "value": "did not exhibit significant antiviral activity"}]}
{"smiles": "C=C(C)[C@@H]1CC[C@]2(COC(c3ccccc3)(c3ccccc3)c3ccccc3)CC[C@]3(C)[C@H](CC[C@@H]4[C@@](C)(CC(=O)O)[C@H](C(C)(C)C(=O)O)CC[C@]43C)[C@@H]12", "note": "[Compound 5]", "values": [{"measurement": "GP inhibitory potency relative to betulin (3)", "setting": "[3]", "value": "~200", "unit": "fold"}, {"measurement": "GP inhibitory potency relative to compound 6", "setting": "[3]; fold more potent than 6", "value": 14, "unit": "fold"}]}
{"smiles": "C=C(C)[C@@H]1CC[C@]2(COC(c3ccccc3)(c3ccccc3)c3ccccc3)CC[C@]3(C)[C@H](CC[C@@H]4[C@@](C)(CC(=O)OC)[C@H](C(C)(C)C(=O)OC)CC[C@]43C)[C@@H]12", "note": "[Compound 6]", "values": [{"measurement": "GP inhibitory potency relative to betulin (3)", "setting": "[3]", "value": 14, "unit": "fold"}]}
{"smiles": "C=C(C)[C@@H]1CC[C@]2(COC(c3ccccc3)(c3ccccc3)c3ccccc3)CC[C@]3(C)[C@H](CC[C@@H]4[C@@]5(C)[C@H](C(=O)OC)[C@H](O)C(C)(C)[C@@H]5CC[C@]43C)[C@@H]12", "note": "[Compound 8]", "values": [{"measurement": "IC50 ±SD, cytotoxic activity, PC3", "setting": "[4]", "value": "inactive"}]}
{"smiles": "C=C(C)[C@@H]1CC[C@]2(COC(c3ccccc3)(c3ccccc3)c3ccccc3)CC[C@]3(C)[C@H](CC[C@@H]4[C@@]5(C)[C@H](C(=O)OC)[C@H](OC(C)=O)C(C)(C)[C@@H]5CC[C@]43C)[C@@H]12", "note": "[Compound 9]", "values": [{"measurement": "IC50 ±SD, cytotoxic activity, PC3", "setting": "[4]", "value": "inactive"}]}
